# Legend:
# Assay type in all cases: functional, organism-based
# [1] = tested on: Vibrio vulnificus; experiment: In vitro antibacterial activity against Vibrio vulnificus at a concentration of 2 mg/mL; - indicates No activity
# Procedure, shortened: (§1)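 Five microlitres of compound stock (about 0.2 mg) combined with bacterial suspension in Tris-buffered saline (0.8 OD at 580 nm). Mixture incubated 14 h at 14 °C, then plated on TCBS agar (thiosulphate–citrate–bile salt–sucrose) to read bactericidal activity.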
# [2] = tested on: Pseudomonas sp.; experiment: In vitro antibacterial activity against Pseudomonas species at a concentration of 2 mg/mL; - indicates No activity; procedure, shortened: as §1
# [3] = tested on: Vibrio fluvialis; experiment: In vitro antibacterial activity against Vibrio fluvialis at a concentration of 2 mg/mL; - indicates No activity; procedure, shortened: as §1
# [4] = tested on: Vibrio mimicus; experiment: In vitro antibacterial activity against Vibrio mimicus at a concentration of 2 mg/mL; - indicates No activity; procedure, shortened: as §1
# [5] = tested on: Escherichia coli; experiment: In vitro antibacterial activity against Escherichia coli at a concentration of 2 mg/mL; - indicates No activity; procedure, shortened: as §1
# [6] = tested on: Vibrio parahaemolyticus; experiment: In vitro antibacterial activity against Vibrio parahaemolyticus at a concentration of 2 mg/mL; - indicates No activity; procedure, shortened: as §1
# [7] = tested on: Vibrio alginolyticus; experiment: In vitro antibacterial activity against Vibrio alginolyticus at a concentration of 2 mg/mL; - indicates No activity; procedure, shortened: as §1
# [8] = tested on: Vibrio anguillarum; experiment: In vitro antibacterial activity against Vibrio anguillarum at a concentration of 2 mg/mL; - indicates No activity; procedure, shortened: as §1
# [9] = tested on: Pseudomonas sp.; experiment: In vitro antibacterial activity of (50:50%) of compounds against Pseudomonas species at a concentration of 2 mg/mL; - indicates No activity; procedure, shortened: as §1
# [10] = tested on: Vibrio parahaemolyticus; experiment: n vitro antibacterial activity of (25:50%) of compounds against Vibrio parahaemolyticus at a concentration of 2 mg/mL; + indicates No activity; procedure, shortened: as §1
# [11] = tested on: Vibrio anguillarum; experiment: n vitro antibacterial activity of (25:50%) of compounds against Vibrio anguillarum at a concentration of 2 mg/mL; + indicates No activity; procedure, shortened: as §1
# [12] = tested on: Vibrio alginolyticus; experiment: In vitro antibacterial activity of (50:50%) of compounds against Vibrio alginolyticus at a concentration of 2 mg/mL; - indicates No activity; procedure, shortened: as §1
# [13] = tested on: Vibrio parahaemolyticus; experiment: In vitro antibacterial activity of (50:50%) of compounds against Vibrio parahaemolyticus at a concentration of 2 mg/mL; - indicates No activity; procedure, shortened: as §1
# [14] = tested on: Vibrio fluvialis; experiment: In vitro antibacterial activity of (50:50%) of compounds against Vibrio fluvialis at a concentration of 2 mg/mL; - indicates No activity; procedure, shortened: as §1
# [15] = tested on: Vibrio vulnificus; experiment: In vitro antibacterial activity of (50:50%) of compounds against Vibrio vulnificus at a concentration of 2 mg/mL; - indicates No activity; procedure, shortened: as §1
# [16] = tested on: Escherichia coli; experiment: In vitro antibacterial activity of (50:50%) of compounds against Escherichia coli at a concentration of 2 mg/mL; - indicates No activity; procedure, shortened: as §1
# [17] = tested on: Vibrio anguillarum; experiment: In vitro antibacterial activity of (50:50%) of compounds against Vibrio anguillarum at a concentration of 2 mg/mL; - indicates No activity; procedure, shortened: as §1
# [18] = tested on: Vibrio mimicus; experiment: In vitro antibacterial activity of (50:50%) of compounds against Vibrio mimicus at a concentration of 2 mg/mL; - indicates No activity; procedure, shortened: as §1
# [19] = tested on: Vibrio vulnificus; experiment: n vitro antibacterial activity of (25:50%) of compounds against Vibrio vulnificus at a concentration of 2 mg/mL; + indicates No activity; procedure, shortened: as §1
# [20] = tested on: Vibrio mimicus; experiment: n vitro antibacterial activity of (25:50%) of compounds against Vibrio mimicus at a concentration of 2 mg/mL; + indicates No activity; procedure, shortened: as §1
# [21] = tested on: Escherichia coli; experiment: n vitro antibacterial activity of (25:50%) of compounds against Escherichia coli at a concentration of 2 mg/mL; + indicates No activity; procedure, shortened: as §1
# [22] = tested on: Vibrio fluvialis; experiment: n vitro antibacterial activity of (25:50%) of compounds against Vibrio fluvialis at a concentration of 2 mg/mL; + indicates No activity; procedure, shortened: as §1
# [23] = tested on: Vibrio alginolyticus; experiment: n vitro antibacterial activity of (25:50%) of compounds against Vibrio alginolyticus at a concentration of 2 mg/mL; + indicates No activity; procedure, shortened: as §1
# [24] = tested on: Pseudomonas sp.; experiment: n vitro antibacterial activity of (25:50%) of compounds against Pseudomonas species at a concentration of 2 mg/mL; + indicates No activity; procedure, shortened: as §1
# [25] = tested on: Vibrio fluvialis; experiment: In vitro antibacterial activity against Vibrio fluvialis in test 2; - indicates No activity; procedure, shortened: as §1
# [26] = tested on: Vibrio fluvialis; experiment: In vitro antibacterial activity against Vibrio fluvialis in test 1; - indicates No activity; procedure, shortened: as §1
# [27] = tested on: Escherichia coli; experiment: In vitro antibacterial activity against Escherichia coli in test 2; ++ indicates mild activity; procedure, shortened: as §1
# [28] = tested on: Escherichia coli; experiment: In vitro antibacterial activity against Escherichia coli in test 1; ++ indicates mild activity; procedure, shortened: as §1
smiles,measurement,setting,value
c1ccc([C@@H]2Nc3ccccc3[C@@H]3OCCC[C@H]23)cc1,Activity,[1],Not toxic
same,Activity,[2],Not toxic
same,Activity,[3],Not toxic
same,Activity,[4],Not toxic
same,Activity,[5],Not toxic
same,Activity,[6],Not toxic
same,Activity,[7],Not toxic
same,Activity,[8],Not toxic
c1ccc([C@@H]2Nc3ccccc3[C@@H]3OCCC[C@H]23)cc1.c1ccc([C@H]2Nc3ccccc3[C@@H]3OCCC[C@H]23)cc1,Activity,[9],Not toxic
same,Activity,[10],No activity
same,Activity,[11],No activity
same,Activity,[12],Not toxic
same,Activity,[13],Not toxic
same,Activity,[14],Not toxic
same,Activity,[15],Not toxic
same,Activity,[16],Not toxic
same,Activity,[17],Not toxic
same,Activity,[18],Not toxic
same,Activity,[19],No activity
same,Activity,[20],No activity
same,Activity,[21],No activity
same,Activity,[22],No activity
same,Activity,[23],No activity
same,Activity,[24],No activity
c1ccc([C@H]2Nc3ccccc3[C@@H]3OCCC[C@H]23)cc1,Activity,[25],Not toxic
same,Activity,[26],Not toxic
same,Activity,[27],mild activity
same,Activity,[28],mild activity
